Test results reported in ChEMBL document CHEMBL1137767, “2-(3-Aryl-2-propenoyl)-3-methylquinoxaline-1,4-dioxides: a novel cluster of tumor-specific cytotoxins which reverse multidrug resistance” (Bioorg Med Chem, 2009).
The source made the active and inactive calls. The calls are words filed in the database; no cut-off is given here.

Columns and labels:
HSC-2 = test: Cytotoxicity against human HSC2 cells after 48 hrs; format: functional; details: HSC-2, 48 h
DU-145 = test: Growth inhibition of human DU145 cells at 10 uM; format: functional, cell-based
Outline: (§1)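 Human tumor cell line panel (59 lines across leukemia, melanoma, non-small cell lung, colon, CNS, ovarian, renal, prostate, breast) treated at a single 10 uM concentration; growth inhibition recorded per line.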

M14 = test: Growth inhibition of human M14 cells at 10 uM; format: functional, cell-based; outline: as §1
[1] = Growth inhibition of human Molt4/C8 cells after 3 days; format: functional, cell-based; details: MOLT-4, 72 h
Outline: (§2)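 Human CEM and Molt 4/C8 T-lymphocytes were grown for three days with or without serial dilutions of the compound. IC50 is the concentration that inhibits cell growth by 50%.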

SW-620 = test: Growth inhibition of human SW620 cells at 10 uM; format: functional, cell-based; outline: as §1
NCI-H23 = test: Growth inhibition of human NCI-H23 cells at 10 uM; format: functional, cell-based; outline: as §1
Hs-578T = test: Growth inhibition of human Hs 578T cells at 10 uM; format: functional, cell-based; outline: as §1
[2] = Cytotoxicity against human HPLF cells after 48 hrs; format: cell-based
NCI-H460 = test: Growth inhibition of human NCI-H460 cells at 10 uM; format: functional, cell-based; outline: as §1
OVCAR-4 = test: Growth inhibition of human OVCAR4 cells at 10 uM; format: functional, cell-based; outline: as §1
RXF 393 = test: Growth inhibition of human RXF393 cells at 10 uM; format: functional, cell-based; outline: as §1
OVCAR-8 = test: Growth inhibition of human OVCAR8 cells at 10 uM; format: functional, cell-based; outline: as §1
HOP-92 = test: Growth inhibition of human HOP92 cells at 10 uM; format: functional, cell-based; outline: as §1
CCRF-CEM [3] = test: Growth inhibition of human CCRF-CEM cells at 10 uM; format: functional, cell-based; outline: as §1
NCI-H522 = test: Growth inhibition of human NCI-H522 cells at 10 uM; format: functional, cell-based; outline: as §1
RPMI8266 = test: Growth inhibition of human […] cells at 10 uM; format: functional, cell-based; outline: as §1
MCF7 = test: Growth inhibition of human MCF7 cells at 10 uM; format: functional, cell-based; outline: as §1
HL-60 [4] = test: Growth inhibition of human HL60 cells at 10 uM; format: functional, cell-based; outline: as §1
HCT-116 = test: Growth inhibition of human HCT116 cells at 10 uM; format: functional, cell-based; outline: as §1
HSC-3 = test: Cytotoxicity against human HSC3 cells after 48 hrs; format: functional; details: HSC-3, 48 h
UO-31 = test: Growth inhibition of human UO31 cells at 10 uM; format: functional, cell-based; outline: as §1
[5] = molecular target: T1, ATP-dependent translocase ABCB1 (Homo sapiens, UniProt P08183); test: Reversal of P-glycoprotein-mediated multidrug resistance in human MDR1 gene transfected mouse L5178Y cells assessed as fluorescence activity ratio at 20 uM by rhodamine 123 accumulation assay; format: cell-based
T1 sequence (P08183 whole entry): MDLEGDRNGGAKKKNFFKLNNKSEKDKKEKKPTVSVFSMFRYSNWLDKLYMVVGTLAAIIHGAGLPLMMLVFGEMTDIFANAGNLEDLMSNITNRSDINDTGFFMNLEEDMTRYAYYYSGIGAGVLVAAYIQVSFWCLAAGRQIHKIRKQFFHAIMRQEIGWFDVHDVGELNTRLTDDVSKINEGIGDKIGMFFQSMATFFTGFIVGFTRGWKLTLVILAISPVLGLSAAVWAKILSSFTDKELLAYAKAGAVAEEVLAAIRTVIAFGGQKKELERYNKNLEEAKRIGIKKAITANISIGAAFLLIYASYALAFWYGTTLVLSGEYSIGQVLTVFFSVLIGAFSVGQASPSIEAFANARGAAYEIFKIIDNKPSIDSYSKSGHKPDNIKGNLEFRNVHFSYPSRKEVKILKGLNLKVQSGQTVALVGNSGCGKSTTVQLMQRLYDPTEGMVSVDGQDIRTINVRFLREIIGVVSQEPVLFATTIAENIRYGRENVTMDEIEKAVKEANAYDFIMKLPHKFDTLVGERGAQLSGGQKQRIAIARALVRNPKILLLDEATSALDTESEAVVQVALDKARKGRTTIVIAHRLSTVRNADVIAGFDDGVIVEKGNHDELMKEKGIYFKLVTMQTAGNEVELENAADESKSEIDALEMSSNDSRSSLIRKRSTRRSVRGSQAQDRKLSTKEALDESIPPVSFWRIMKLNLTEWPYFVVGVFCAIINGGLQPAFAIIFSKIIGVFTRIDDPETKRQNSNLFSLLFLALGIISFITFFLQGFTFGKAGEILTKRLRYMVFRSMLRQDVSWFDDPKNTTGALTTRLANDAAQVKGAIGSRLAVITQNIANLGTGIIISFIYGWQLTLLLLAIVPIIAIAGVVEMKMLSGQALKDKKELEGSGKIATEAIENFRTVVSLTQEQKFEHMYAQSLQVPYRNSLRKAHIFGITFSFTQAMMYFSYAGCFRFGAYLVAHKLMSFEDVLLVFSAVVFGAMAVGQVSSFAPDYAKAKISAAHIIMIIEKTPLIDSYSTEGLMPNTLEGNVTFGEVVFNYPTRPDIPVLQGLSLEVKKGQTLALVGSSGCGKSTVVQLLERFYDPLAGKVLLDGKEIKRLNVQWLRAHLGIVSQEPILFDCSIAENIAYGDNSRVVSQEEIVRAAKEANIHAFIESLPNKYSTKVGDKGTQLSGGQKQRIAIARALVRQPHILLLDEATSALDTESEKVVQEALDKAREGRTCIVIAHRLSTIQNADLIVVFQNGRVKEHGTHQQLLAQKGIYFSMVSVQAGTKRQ
Outline: (§3)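 Murine L-5178Y lymphoma cells transfected with human MDR1 gene (P-gp-overexpressing), alongside parental cells, treated or untreated with compound; rhodamine 123 accumulation measured by fluorescence; FAR = ratio of fluorescence intensity in treated versus untreated cells, values above 1 taken as MDR reversal.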

SF-295 = test: Growth inhibition of human SF295 cells at 10 uM; format: functional, cell-based; outline: as §1
A549 = test: Growth inhibition of human A549 cells at 10 uM; format: functional, cell-based; outline: as §1
HCT-15 = test: Growth inhibition of human HCT15 cells at 10 uM; format: functional, cell-based; outline: as §1
[6] = Cytotoxicity against human HGF cells after 48 hrs; format: cell-based
UACC-62 = test: Growth inhibition of human UACC62 cells at 10 uM; format: functional, cell-based; outline: as §1
MDA-MB-435 = test: Growth inhibition of human MDA-MB-435 cells at 10 uM; format: functional, cell-based; outline: as §1
HCC 2998 = test: Growth inhibition of human HCC2998 cells at 10 uM; format: functional, cell-based; outline: as §1
SNB-75 = test: Growth inhibition of human SNB75 cells at 10 uM; format: functional, cell-based; outline: as §1
PC-3 = test: Growth inhibition of human PC3 cells at 10 uM; format: functional, cell-based; outline: as §1
IGROV-1 = test: Growth inhibition of human IGROV1 cells at 10 uM; format: functional, cell-based; outline: as §1
OVCAR-3 = test: Growth inhibition of human OVCAR-3 cells at 10 uM; format: functional, cell-based; outline: as §1
[7] = Cytotoxicity against human HPC cells after 48 hrs; format: cell-based
MDA-MB-468 = test: Growth inhibition of human MDA-MB-468 cells at 10 uM; format: functional, cell-based; outline: as §1
U-251 = test: Growth inhibition of human U251 cells at 10 uM; format: functional, cell-based; outline: as §1
NCI/ADR-RES = test: Growth inhibition of human NCI/ADR-RES cells at 10 uM; format: functional, cell-based; outline: as §1
EKVX = test: Growth inhibition of human EKVX cells at 10 uM; format: functional, cell-based; outline: as §1
K562 = test: Growth inhibition of human K562 cells at 10 uM; format: functional, cell-based; outline: as §1
LOX IMVI = test: Growth inhibition of human LOXIMVI cells at 10 uM; format: functional, cell-based; outline: as §1
A498 = test: Growth inhibition of human A498 cells at 10 uM; format: functional, cell-based; outline: as §1
HSC-4 = test: Cytotoxicity against human HSC4 cells after 48 hrs; format: functional; details: HSC-4, 48 h
HL-60 [8] = test: Cytotoxicity against human HL60 cells after 48 hrs; format: functional; details: HL-60, 48 h
[9] = molecular target: T1, ATP-dependent translocase ABCB1; test: Reversal of P-glycoprotein-mediated multidrug resistance in human MDR1 gene transfected mouse L5178Y cells assessed as fluorescence activity ratio at 200 uM by rhodamine 123 accumulation assay; format: cell-based; outline: as §3
CAKI-1 = test: Growth inhibition of human Caki1 cells at 10 uM; format: functional, cell-based; outline: as §1
CCRF-CEM [10] = test: Growth inhibition of human CEM cells after 3 days; format: functional, cell-based; details: 72 h; outline: as §2
T47D = test: Growth inhibition of human T47D cells at 10 uM; format: functional, cell-based; outline: as §1

SMILES: Cc1c(C(=O)/C=C/c2ccc(F)cc2)[n+]([O-])c2ccccc2[n+]1[O-]
- CC50 (HSC-2): 6.2 µM
- growth inhibition (GI) (DU-145): Active
- growth inhibition (GI) (M14): Active
- IC50 [1]: 6.4 µM
- growth inhibition (GI) (SW-620): Active
- growth inhibition (GI) (NCI-H23): Active
- growth inhibition (GI) (Hs-578T): Active
- CC50 at 48 h [2]: 20 µM
- growth inhibition (GI) (NCI-H460): Active
- growth inhibition (GI) (OVCAR-4): Active
- growth inhibition (GI) (RXF 393): Active
- growth inhibition (GI) (OVCAR-8): Active
- growth inhibition (GI) (HOP-92): Active
- growth inhibition (GI) (CCRF-CEM [3]): Active
- growth inhibition (GI) (NCI-H522): Active
- growth inhibition (GI) (RPMI8266): Active
- growth inhibition (GI) (MCF7): Active
- growth inhibition (GI) (HL-60 [4]): Active
- growth inhibition (GI) (HCT-116): Active
- CC50 (HSC-3): 7.7 µM
- growth inhibition (GI) (UO-31): Active
- Ratio [5]: 4.81
- growth inhibition (GI) (SF-295): Active
- growth inhibition (GI) (A549): Active
- growth inhibition (GI) (HCT-15): Active
- CC50 at 48 h [6]: 31 µM
- growth inhibition (GI) (UACC-62): Active
- growth inhibition (GI) (MDA-MB-435): Active
- growth inhibition (GI) (HCC 2998): Active
- growth inhibition (GI) (SNB-75): Active
- growth inhibition (GI) (PC-3): Active
- growth inhibition (GI) (IGROV-1): Active
- growth inhibition (GI) (OVCAR-3): Active
- CC50 at 48 h [7]: 48 µM
- growth inhibition (GI) (MDA-MB-468): Active
- growth inhibition (GI) (U-251): Active
- growth inhibition (GI) (NCI/ADR-RES): Active
- growth inhibition (GI) (EKVX): Active
- growth inhibition (GI) (K562): Active
- growth inhibition (GI) (LOX IMVI): Active
- growth inhibition (GI) (A498): Active
- CC50 (HSC-4): 8.1 µM
- CC50 (HL-60 [8]): 4.6 µM
- Ratio [9]: 25.8
- growth inhibition (GI) (CAKI-1): Active
- IC50 (CCRF-CEM [10]): 10 µM
- growth inhibition (GI) (T47D): Active

SMILES: COc1ccc(/C=C/C(=O)c2c(C)[n+]([O-])c3ccccc3[n+]2[O-])cc1OC
- CC50 (HSC-2): 25 µM
- growth inhibition (GI) (DU-145): Active
- growth inhibition (GI) (M14): Active
- IC50 [1]: 18.5 µM
- growth inhibition (GI) (SW-620): Active
- growth inhibition (GI) (NCI-H23): Active
- growth inhibition (GI) (Hs-578T): Active
- CC50 at 48 h [2]: 156 µM
- growth inhibition (GI) (NCI-H460): Active
- growth inhibition (GI) (OVCAR-4): Active
- growth inhibition (GI) (RXF 393): Active
- growth inhibition (GI) (OVCAR-8): Active
- growth inhibition (GI) (HOP-92): Active
- growth inhibition (GI) (CCRF-CEM [3]): Active
- growth inhibition (GI) (NCI-H522): Active
- growth inhibition (GI) (RPMI8266): Active
- growth inhibition (GI) (MCF7): Active
- growth inhibition (GI) (HL-60 [4]): Active
- growth inhibition (GI) (HCT-116): Active
- CC50 (HSC-3): 31 µM
- growth inhibition (GI) (UO-31): Active
- Ratio [5]: 5.01
- growth inhibition (GI) (SF-295): Active
- growth inhibition (GI) (A549): Active
- growth inhibition (GI) (HCT-15): Active
- CC50 at 48 h [6]: 117 µM
- growth inhibition (GI) (UACC-62): Active
- growth inhibition (GI) (MDA-MB-435): Active
- growth inhibition (GI) (HCC 2998): Active
- growth inhibition (GI) (SNB-75): Active
- growth inhibition (GI) (PC-3): Active
- growth inhibition (GI) (IGROV-1): Active
- growth inhibition (GI) (OVCAR-3): Active
- CC50 at 48 h [7]: 142 µM
- growth inhibition (GI) (MDA-MB-468): Active
- growth inhibition (GI) (U-251): Active
- growth inhibition (GI) (NCI/ADR-RES): Active
- growth inhibition (GI) (EKVX): Active
- growth inhibition (GI) (K562): Active
- growth inhibition (GI) (LOX IMVI): Active
- growth inhibition (GI) (A498): Active
- CC50 (HSC-4): 38 µM
- CC50 (HL-60 [8]): 14 µM
- Ratio [9]: 23
- growth inhibition (GI) (CAKI-1): Active
- IC50 (CCRF-CEM [10]): 19.2 µM
- growth inhibition (GI) (T47D): Active

SMILES: COc1cc(/C=C/C(=O)c2c(C)[n+]([O-])c3ccccc3[n+]2[O-])cc(OC)c1OC
- CC50 (HSC-2): 7.8 µM
- IC50 [1]: 5.51 µM
- CC50 at 48 h [2]: 33 µM
- CC50 (HSC-3): 6.6 µM
- Ratio [5]: 8.15
- CC50 at 48 h [6]: 35 µM
- CC50 at 48 h [7]: 31 µM
- CC50 (HSC-4): 6.5 µM
- CC50 (HL-60 [8]): 1.9 µM
- Ratio [9]: 41.9
- IC50 (CCRF-CEM [10]): 5.22 µM
